What was measured:
Format in all cases: functional
[1] = test system: KM12; assay: Cytotoxicity against human KM12 cells after 48 hrs by SRB assay; conditions: KM12, 48 h
How it was run: (§1)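 NCI 60-cell-line screen. Cells preincubated 24 h at 37 °C, 5% CO2; time-zero plates TCA-fixed. Compounds dissolved in DMSO and tested at five concentrations (100, 10, 1.0, 0.1, 0.01 µM) for 48 h continuous exposure. Adherent cells fixed with cold TCA (10% final), then SRB stained; absorbance at 515 nm. GI50, TGI and LC50 calculated from growth relative to time-zero and untreated controls.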

[2] = test system: SF-295; assay: Cytotoxicity against human SF295 cells after 48 hrs by SRB assay; conditions: SF-295, 48 h; how it was run: as §1
[3] = test system: MDA-MB-231; assay: Cytotoxicity against human MDA-MB-231 cells after 48 hrs by SRB assay; conditions: MDA-MB-231, 48 h; how it was run: as §1
[4] = test system: HL-60(TB); assay: Cytotoxicity against human HL-60(TB) cells after 48 hrs by SRB assay; conditions: HL-60, 48 h; how it was run: as §1
[5] = test system: U-251; assay: Cytotoxicity against human U251 cells after 48 hrs by SRB assay; conditions: U-251, 48 h
How it was run: (§2)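 NCI 60-cell screen. Cells grew 24 h (37 °C, 5% CO2) before compound was added. Compounds were in DMSO and diluted in medium with gentamicin, then tested at five levels (100, 10, 1.0, 0.1, 0.01 µM) with 48 h continuous exposure. Adherent cells were fixed with TCA (10% final) and stained with 0.4% SRB, absorbance read at 515 nm. A time-zero plate was included. LC50 is the concentration giving 50% loss of protein relative to time zero.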

[6] = test system: CAKI-1; assay: Cytotoxicity against human Caki1 cells after 48 hrs by SRB assay; conditions: CAKI-1, 48 h; how it was run: as §1
[7] = test system: Hs-578T; assay: Cytotoxicity against human Hs578T cells after 48 hrs by SRB assay; how it was run: as §1
[8] = test system: PC-3; assay: Cytotoxicity against human PC3 cells after 48 hrs by SRB assay; conditions: PC-3, 48 h; how it was run: as §1
[9] = test system: MDA-MB-468; assay: Cytotoxicity against human MDA-MB-468 cells after 48 hrs by SRB assay; conditions: MDA-MB-468, 48 h; how it was run: as §1
[10] = test system: COLO 205; assay: Cytotoxicity against human COLO205 cells after 48 hrs by SRB assay; conditions: COLO 205, 48 h; how it was run: as §1
[11] = test system: HCT-15; assay: Cytotoxicity against human HCT15 cells after 48 hrs by SRB assay; conditions: HCT-15, 48 h; how it was run: as §1
[12] = test system: A498; assay: Cytotoxicity against human A498 cells after 48 hrs by SRB assay; conditions: A498, 48 h; how it was run: as §1
[13] = test system: SF-539; assay: Cytotoxicity against human SF539 cells after 48 hrs by SRB assay; conditions: SF-539, 48 h; how it was run: as §1
[14] = test system: RXF 393; assay: Cytotoxicity against human RXF393 cells after 48 hrs by SRB assay; conditions: RXF 393, 48 h; how it was run: as §1
[15] = test system: SK-OV-3; assay: Cytotoxicity against human SKOV3 cells after 48 hrs by SRB assay; conditions: SK-OV-3, 48 h; how it was run: as §1
[16] = test system: DU-145; assay: Cytotoxicity against human DU145 cells after 48 hrs by SRB assay; conditions: DU-145, 48 h; how it was run: as §1
[17] = test system: Malme-3M; assay: Cytotoxicity against human MALME-3M cells after 48 hrs by SRB assay; how it was run: as §1
[18] = test system: SNB-75; assay: Cytotoxicity against human SNB75 cells after 48 hrs by SRB assay; conditions: SNB-75, 48 h; how it was run: as §2
[19] = test system: BT-549; assay: Cytotoxicity against human BT549 cells after 48 hrs by SRB assay; conditions: BT-549, 48 h; how it was run: as §1
[20] = test system: UACC-62; assay: Cytotoxicity against human UACC62 cells after 48 hrs by SRB assay; conditions: UACC-62, 48 h; how it was run: as §2
[21] = test system: CCRF-CEM; assay: Cytotoxicity against human CCRF-CEM cells after 48 hrs by SRB assay; how it was run: as §1
[22] = test system: OVCAR-4; assay: Cytotoxicity against human OVCAR4 cells after 48 hrs by SRB assay; conditions: OVCAR-4, 48 h; how it was run: as §1
[23] = test system: M14; assay: Cytotoxicity against human M14 cells after 48 hrs by SRB assay; conditions: M14, 48 h; how it was run: as §1
[24] = test system: SR; assay: Cytotoxicity against human SR cells after 48 hrs by SRB assay; how it was run: as §2
[25] = test system: LOX IMVI; assay: Cytotoxicity against human LOXIMVI cells after 48 hrs by SRB assay; how it was run: as §1
[26] = test system: SW-620; assay: Cytotoxicity against human SW620 cells after 48 hrs by SRB assay; conditions: SW-620, 48 h; how it was run: as §2
[27] = test system: UACC-257; assay: Cytotoxicity against human UACC257 cells after 48 hrs by SRB assay; conditions: UACC-257, 48 h; how it was run: as §2
[28] = test system: IGROV-1; assay: Cytotoxicity against human IGROV1 cells after 48 hrs by SRB assay; conditions: IGROV-1, 48 h; how it was run: as §1
[29] = test system: A549; assay: Cytotoxicity against human A549/ATCC cells after 48 hrs by SRB assay; conditions: A549, 48 h; how it was run: as §1
[30] = test system: UO-31; assay: Cytotoxicity against human UO31 cells after 48 hrs by SRB assay; conditions: UO-31, 48 h; how it was run: as §2
[31] = test system: NCI-H23; assay: Cytotoxicity against human NCI-H23 cells after 48 hrs by SRB assay; conditions: NCI-H23, 48 h; how it was run: as §1
[32] = test system: HT-29; assay: Cytotoxicity against human HT-29 cells after 48 hrs by SRB assay; conditions: HT-29, 48 h; how it was run: as §1
[33] = test system: MOLT-4; assay: Cytotoxicity against human MOLT4 cells after 48 hrs by SRB assay; conditions: MOLT-4, 48 h; how it was run: as §1
[34] = test system: NCI-H522; assay: Cytotoxicity against human NCI-H522 cells after 48 hrs by SRB assay; conditions: NCI-H522, 48 h; how it was run: as §1
[35] = test system: 786-0; assay: Cytotoxicity against human 786-0 cells after 48 hrs by SRB assay; conditions: 786-0, 48 h; how it was run: as §1
[36] = test system: NCI/ADR-RES; assay: Cytotoxicity against human NCI/ADR-RES cells after 48 hrs by SRB assay; how it was run: as §1
[37] = read-out: LC50 (the source's name)

SMILES: COc1ccc(C2CC(c3cccc(Nc4ccnc5cc(Cl)ccc45)c3)=NN2C=O)cc1 (stereo unspecified)
- GI50 [1]: 440 nM
- LC50 (concentration killing 50% of cells) [1]: > 100000 nM
- GI50 [2]: 320 nM
- LC50 [2]: > 100000 nM
- GI50 [3]: 3190 nM
- LC50 (concentration killing 50% of cells present at time zero) [3]: > 100000 nM
- GI50 [4]: 250 nM
- CC50 [4, 37]: 5280 nM
- GI50 [5]: 450 nM
- CC50 [5, 37]: 41800 nM
- GI50 [6]: 330 nM
- LC50 [6]: 100000 nM
- GI50 [7]: 360 nM
- LC50 (50% net cell kill) [7]: > 100000 nM
- GI50 [8]: 850 nM
- LC50 [8]: > 100000 nM
- GI50 [9]: 210 nM
- LC50 [9]: > 100000 nM
- GI50 [10]: 450 nM
- LC50 [10]: 13900 nM
- GI50 [11]: 440 nM
- LC50 (concentration killing 50% of cells relative to time zero) [11]: > 100000 nM
- GI50 [12]: 260 nM
- CC50 [12, 37]: > 100000 nM
- GI50 [13]: 610 nM
- CC50 [13, 37]: 66200 nM
- GI50 [14]: 850 nM
- LC50 (concentration killing 50% of cells) [14]: > 100000 nM
- GI50 [15]: 700 nM
- LC50 (concentration killing 50% of cells) [15]: > 100000 nM
- GI50 [16]: 1350 nM
- LC50 (concentration killing 50% of cells) [16]: > 100000 nM
- GI50 [17]: 740 nM
- LC50 [17]: > 100000 nM
- GI50 [18]: 330 nM
- LC50 (50% net cell kill) [18]: > 100000 nM
- GI50 [19]: 450 nM
- LC50 (50% net cell kill vs time zero) [19]: 55600 nM
- GI50 [20]: 670 nM
- CC50 [20, 37]: > 100000 nM
- GI50 [21]: 680 nM
- LC50 (concentration killing 50% of cells relative to time zero) [21]: > 100000 nM
- GI50 [22]: 890 nM
- LC50 [22]: > 100000 nM
- GI50 [23]: 400 nM
- CC50 [23, 37]: > 100000 nM
- GI50 [24]: 240 nM
- LC50 [24]: > 100000 nM
- GI50 [25]: 580 nM
- LC50 [25]: 6700 nM
- GI50 [26]: 360 nM
- LC50 [26]: > 100000 nM
- LC50 [27]: > 100000 nM
- GI50 [28]: 1440 nM
- LC50 (concentration killing 50% of cells relative to time zero) [28]: > 100000 nM
- GI50 [29]: 570 nM
- CC50 [29, 37]: > 100000 nM
- GI50 [30]: 850 nM
- LC50 [30]: > 100000 nM
- GI50 [31]: 950 nM
- CC50 [31, 37]: > 100000 nM
- GI50 [32]: 340 nM
- LC50 [32]: > 100000 nM
- GI50 [33]: 490 nM
- LC50 [33]: > 100000 nM
- GI50 [34]: 300 nM
- CC50 [34, 37]: > 100000 nM
- GI50 [35]: 530 nM
- LC50 [35]: > 100000 nM
- GI50 [36]: 350 nM
- CC50 [36, 37]: > 100000 nM
